Data: ChEMBL document CHEMBL2010803, “Novel NSAID 1-acyl-4-cycloalkyl/arylsemicarbazides and 1-acyl-5-benzyloxy/hydroxy carbamoylcarbazides as potential anticancer agents and antioxidants” (Eur J Med Chem, 2012)
Calls of active or inactive are those of the source. The rule behind the calls is not given here.

What was measured:
[1] = system: Vaccinia virus; assay: Antiviral activity against Vaccinia virus infected in human lung fibroblast assessed as inhibition of virus-induced cytopathic effect at 0.32 to 100 uM; assay type: functional, organism-based; settings: Orthopoxvirus vaccinia
[2] = system: HaCaT; assay: Cytostatic activity against human HaCaT cells after 72 hrs by MTT assay; assay type: ADME, cell-based
Summary of the method: (§1)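 Monolayers in DMEM with 10% FBS, 2 mM L-glutamine and penicillin/streptomycin, 37 °C, 5% CO2. Seeded at 1–3 × 10^4 cells/ml, then compound added in tenfold dilutions (10⁻⁸–10⁻⁴ M) for 72 h. MTT read at 570 nm; percent growth taken against time-zero and untreated controls. IC50 by linear regression; quadruplicate, at least two experiments.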

[3] = system: Human respirovirus 3; assay: Antiviral activity against Parainfluenza virus 3 infected in african green monkey Vero cells assessed as inhibition of virus-induced cytopathic effect at 0.32 to 100 uM; assay type: functional, organism-based
Summary of the method: (§2)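 Confluent cell cultures were infected with 100 CCID50 of virus in the presence of test compound at 100, 40, 8, 1.6 and 0.32 μM. Cytopathic effect was scored once it was complete in untreated infected controls.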

[4] = system: Vesicular stomatitis virus; assay: Antiviral activity against VSV infected in human lung fibroblast assessed as inhibition of virus-induced cytopathic effect at 0.32 to 100 uM; assay type: functional, organism-based
[5] = system: Vesicular stomatitis virus; assay: Antiviral activity against Vesicular stomatitis virus infected in human cervix carcinoma cells assessed as inhibition of virus-induced cytopathic effect at 0.32 to 100 uM; assay type: functional, organism-based
Summary of the method: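 Confluent human cervix carcinoma (HeLa) cultures received 100 CCID50 of VSV together with the compound at 100, 40, 8, 1.6 or 0.32 μM. Cytopathicity was read at the point of full CPE in infected, untreated control wells.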

[6] = system: Influenza A virus; assay: Antiviral activity against Influenza A virus H1N1 infected in MDCK cells assessed as inhibition of virus-induced cytopathic effect at 0.32 to 100 uM; assay type: functional, organism-based
Summary of the method: (§3)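 Confluent MDCK monolayers were infected in the presence of the compound at 100, 40, 8, 1.6 and 0.32 μM. Viral cytopathicity was scored once it was complete in untreated infected control cultures.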

[7] = system: HCT-116; assay: Cytostatic activity against human HCT116 cells after 72 hrs by MTT assay; assay type: functional, cell-based; settings: HCT-116, 72 h; summary of the method: as §1
[8] = system: HeLa; assay: Cytostatic activity against human HeLa cells after 3 days by coulter counter analysis; assay type: functional, cell-based; settings: 72 h
Summary of the method: (§4)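 300,000–500,000 cells/ml mixed 1:1 with compound dilutions and incubated at 37 °C for 2 days (L1210) or 3 days (CEM, HeLa). Cell number counted with a Coulter counter; HeLa trypsinized before counting.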

[9] = system: MCF7; assay: Cytostatic activity against human MCF7 cells after 72 hrs by MTT assay; assay type: functional, cell-based; settings: MCF7, 72 h; summary of the method: as §1
[10] = system: Mammalian orthoreovirus 1; assay: Antiviral activity against Reovirus-1 infected in african green monkey Vero cells assessed as inhibition of virus-induced cytopathic effect at 0.32 to 100 uM; assay type: functional, organism-based; summary of the method: as §2
[11] = system: Respiratory syncytial virus; assay: Antiviral activity against RSV infected in human cervix carcinoma cells assessed as inhibition of virus-induced cytopathic effect at 0.32 to 100 uM; assay type: functional, organism-based; summary of the method: as §2
[12] = system: Human immunodeficiency virus 1; assay: Antiviral activity against HIV1 3B infected in human CEM cells assessed as inhibition of virus-induced CEM giant cell formation at 0.32 to 100 uM after 4 days; assay type: functional, organism-based; settings: CCRF-CEM
Summary of the method: (§5)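 CEM cells (~3 × 10^5 cells/cm³) exposed to 100 CCID50/ml of virus and seeded into wells holding compound dilutions. Incubated 4 days at 37 °C, then giant cell formation examined microscopically.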

[13] = Antioxidant activity assessed as inhibition of AAPH-induced linoleic acid lipid peroxidation by measuring conjugated diene hydroperoxide level; assay type: functional; set-up: concentration or dose not given beside the values
Summary of the method: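 Linoleic acid sodium salt (10 μL of 16 mM) in 0.05 M phosphate buffer pH 7.4 at 37 °C. Oxidation started under air with 50 μL of 40 mM AAPH. Conjugated diene hydroperoxide formation followed as absorbance rise at 234 nm; control contains the same DMSO level. At least triplicate.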

[14] = system: Coxsackievirus B4; assay: Antiviral activity against Coxsackievirus B4 infected in african green monkey Vero cells assessed as inhibition of virus-induced cytopathic effect at 0.32 to 100 uM; assay type: functional, organism-based; summary of the method: as §2
[15] = system: Human immunodeficiency virus 2; assay: Antiviral activity against HIV2 ROD infected in human CEM cells assessed as inhibition of virus-induced CEM giant cell formation at 0.32 to 100 uM after 4 days; assay type: functional, organism-based; settings: ISOLATE ROD, CCRF-CEM; summary of the method: as §5
[16] = system: Influenza B virus; assay: Antiviral activity against Influenza B virus infected in MDCK cells assessed as inhibition of virus-induced cytopathic effect at 0.32 to 100 uM; assay type: functional, organism-based; summary of the method: as §3
[17] = system: NCI-H460; assay: Cytostatic activity against human NCI-H460 cells after 72 hrs by MTT assay; assay type: functional, cell-based; settings: NCI-H460, 72 h; summary of the method: as §1
[18] = system: L1210; assay: Cytostatic activity against mouse L1210 cells after 2 days by coulter counter analysis; assay type: functional, cell-based; settings: L1210, 48 h; summary of the method: as §4
[19] = system: Coxsackievirus B4; assay: Antiviral activity against Coxsackievirus B4 infected in human cervix carcinoma cells assessed as inhibition of virus-induced cytopathic effect at 0.32 to 100 uM; assay type: functional, organism-based; summary of the method: as §2
[20] = system: Felid alphaherpesvirus 1; assay: Antiviral activity against Feline herpesvirus infected in feline CRFK cells assessed as inhibition of virus-induced cytopathic effect at 0.32 to 100 uM; assay type: functional, organism-based; summary of the method: as §2
[21] = system: Human alphaherpesvirus 1; assay: Antiviral activity against HSV1 KOS infected in human lung fibroblast assessed as inhibition of virus-induced cytopathic effect at 0.32 to 100 uM; assay type: functional, organism-based; summary of the method: as §2
[22] = system: Radical scavenging activity; assay: Antioxidant activity assessed as DPPH free radical scavenging activity at 100 uM after 60 mins by spectrophotometric analysis; assay type: functional
Summary of the method: (§6)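 0.05 mM DPPH in absolute ethanol mixed with an equal volume of compound in DMSO (final 100 μM). Shaken and left 20 or 60 min, then absorbance read at 517 nm and percent activity calculated. Three replicates, averaged.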

[23] = system: CCRF-CEM; assay: Cytostatic activity against human CEM cells after 3 days by coulter counter analysis; assay type: functional, cell-based; settings: 72 h; summary of the method: as §4
[24] = system: Feline coronavirus; assay: Antiviral activity against Feline coronavirus infected in feline CRFK cells assessed as inhibition of virus-induced cytopathic effect at 0.32 to 100 uM; assay type: functional, organism-based; summary of the method: as §2
[25] = system: Punta Toro virus; assay: Antiviral activity against Punta Toro virus infected in african green monkey Vero cells assessed as inhibition of virus-induced cytopathic effect at 0.32 to 100 uM; assay type: functional, organism-based; summary of the method: as §2
[26] = system: Influenza A virus; assay: Antiviral activity against Influenza A virus H3N2 infected in MDCK cells assessed as inhibition of virus-induced cytopathic effect at 0.32 to 100 uM; assay type: functional, organism-based; summary of the method: as §3
[27] = system: Human alphaherpesvirus 2; assay: Antiviral activity against HSV2 G infected in human lung fibroblast assessed as inhibition of virus-induced cytopathic effect at 0.32 to 100 uM; assay type: functional, organism-based; settings: strain G; summary of the method: as §2
[28] = system: Glycine max; assay: Inhibition of soybean LOX assessed as conversion of sodium linoleate to 13- hydroperoxylinoleic acid at 100 uM
[29] = system: Sindbis virus; assay: Antiviral activity against Sindbis virus infected in african green monkey Vero cells assessed as inhibition of virus-induced cytopathic effect at 0.32 to 100 uM; assay type: functional, organism-based; summary of the method: as §2
[30] = system: Radical scavenging activity; assay: Antioxidant activity assessed as DPPH free radical scavenging activity at 100 uM after 20 mins by spectrophotometric analysis; assay type: functional; summary of the method: as §6
[31] = dose or concentration not given here

Row | Structure (SMILES) | inhibition [1] | IC50 [2] [µM] | inhibition [3] | inhibition [4] | inhibition [5] | inhibition [6] | IC50 [7] [µM] | IC50 [9] [µM] | inhibition [10] | inhibition [11] | inhibition [12] | inhibition [14] | inhibition [15] | inhibition [16] | IC50 [17] [µM] | inhibition [19] | inhibition [20] | inhibition [21] | Activity [22] | IC50 [23] [µM] | other results
1 | CC(C(=O)NNC(=O)NCCc1ccccc1)c1cccc(Oc2ccccc2)c1 (configuration not stated) | inactive | 15 | inactive | inactive | inactive | inactive | 18 | 19 | inactive | inactive | inactive | inactive | inactive | inactive | 22 | inactive | inactive | inactive | 7% | 71 | IC50 [8]: 64 µM; inhibition [13, 31]: 51%; IC50 [18]: 53 µM; inhibition [24]: inactive; inhibition [25]: inactive; inhibition [26]: inactive; inhibition [27]: inactive; inhibition [28]: 20%; inhibition [29]: inactive; Activity [30]: 4%
2 | CC(C(=O)NNC(=O)NC1CCCC1)c1cccc(Oc2ccccc2)c1 (configuration not stated) | inactive | 18 | inactive | inactive | inactive | inactive | 36 | 20 | inactive | inactive | inactive | inactive | inactive | inactive | 33 | inactive | inactive | inactive | 19% | 73 | IC50 [8]: 39 µM; inhibition [13, 31]: 21%; IC50 [18]: 55 µM; inhibition [24]: inactive; inhibition [25]: inactive; inhibition [26]: inactive; inhibition [27]: inactive; inhibition [28]: inactive; inhibition [29]: inactive; Activity [30]: 16%
3 | CC(C)Cc1ccc(C(C)C(=O)NNC(=O)NC(c2ccccc2)c2ccccc2)cc1 (configuration not stated) | inactive | 13 | inactive | inactive | inactive | inactive | 13 | 6 | inactive | inactive | inactive | inactive | inactive | inactive | 16 | inactive | inactive | inactive | inactive | 23 | inhibition [13, 31]: 74%; IC50 [18]: 20 µM; inhibition [24]: inactive; inhibition [25]: inactive; inhibition [26]: inactive; inhibition [27]: inactive; inhibition [28]: 46%; inhibition [29]: inactive; Activity [30]: inactive
4 | CC(C(=O)NNC(=O)NCc1ccccc1)c1cccc(Cc2ccccc2)c1 (configuration not stated) | inactive | 25 | inactive | inactive | inactive | inactive | 24 | 12 | inactive | inactive | inactive | inactive | inactive | inactive | 28 | inactive | inactive | inactive | 9% | 49 | IC50 [8]: 94 µM; inhibition [13, 31]: 48%; IC50 [18]: 31 µM; inhibition [24]: inactive; inhibition [25]: inactive; inhibition [26]: inactive; inhibition [27]: inactive; inhibition [28]: inactive; inhibition [29]: inactive; Activity [30]: 3%
5 | CC(C(=O)NNC(=O)NCC1CCCCC1)c1cccc(Cc2ccccc2)c1 (configuration not stated) | inactive | 12 | inactive | inactive | inactive | inactive | 16 | 18 | inactive | inactive | inactive | inactive | inactive | inactive | 18 | inactive | inactive | inactive | 12% | 20 | inhibition [13, 31]: 61%; IC50 [18]: 22 µM; inhibition [24]: inactive; inhibition [25]: inactive; inhibition [26]: inactive; inhibition [27]: inactive; inhibition [28]: 9%; inhibition [29]: inactive; Activity [30]: 5%
6 | CC(C(=O)NNC(=O)NC1CCCC1)c1cccc(Cc2ccccc2)c1 (configuration not stated) | inactive | 50 | inactive | inactive | inactive | inactive | 33 | 19 | inactive | inactive | inactive | inactive | inactive | inactive | 38 | inactive | inactive | inactive | 12% | 66 | IC50 [8]: 43 µM; inhibition [13]: inactive; inhibition [24]: inactive; inhibition [25]: inactive; inhibition [26]: inactive; inhibition [27]: inactive; inhibition [28]: inactive; inhibition [29]: inactive; Activity [30]: 4%
